Results as given in ChEMBL document CHEMBL1140865, “Studies on anti-HIV quinolones: new insights on the C-6 position” (Bioorg Med Chem, 2009).
In brackets after ≈: the same amount, converted by molar mass.

Tests used:
[1] = Selectivity index, ratio of CC50 for human MT4 cells to EC50 for HIV 3B; assay type: toxicity, cell-based; settings: read-out: Ratio CC50/EC50
[2] = Selectivity index, ratio of CC50 for human MT4 cells to EC50 for HIV ROD; assay type: toxicity, cell-based; settings: read-out: Ratio CC50/EC50
[3] = system: Human immunodeficiency virus; test: Antiviral activity against HIV ROD in human MT4 cells assessed as inhibition of virus-induced cytopathogenicity by MTT assay; assay type: functional, organism-based; settings: Human immunodeficiency virus 2, ROD
Procedure, shortened: (§1)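 MT-4 cells resuspended at 6 × 10⁵ cells/mL, infected with HIV-1 IIIB or HIV-2 ROD at 100–300 CCID50, serial 5-fold compound dilutions. After 5 days, viability read by MTT reduction at 540 and 690 nm, median OD of three wells. EC50 = concentration giving 50% protection from viral cytopathic effect; mean ± SD of three separate experiments.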

[4] = system: Human immunodeficiency virus; test: Antiviral activity against HIV 3B in human MT4 cells assessed as inhibition of virus-induced cytopathogenicity by MTT assay; assay type: functional, organism-based; settings: Human immunodeficiency virus 1, 3B; procedure, shortened: as §1
[5] = Cytotoxicity against mock-infected human MT4 cells by MTT assay; assay type: cell-based
Procedure, shortened: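 Mock-infected MT-4 cells (6 × 10⁵ cells/mL) exposed to serial 5-fold compound dilutions in parallel with infected cultures. After 5 days, viability measured by MTT formazan absorbance (540 and 690 nm; median OD of three wells). CC50 = concentration reducing OD540 of mock-infected control by 50%; mean ± SD of three separate experiments.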

[6] = system: Human immunodeficiency virus; test: Antiviral activity against HIV 3B in PHA-stimulated human PBMC assessed as inhibition of p24 antigen production by ELISA; assay type: functional, organism-based; settings: Human immunodeficiency virus 1, 3B
Procedure, shortened: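 PBMCs from healthy donors isolated by density centrifugation, PHA-stimulated 3 days, washed, plated at 2 × 10⁵ per 200 µL with serial compound dilutions and infected with HIV at 1000 CCID50 per mL. On day 4, supernatant partly replaced with fresh compound-containing medium. At day 7, p24 in supernatant measured by ELISA. EC50 = 50% inhibition of p24; mean ± SD, at least two experiments.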

[7] = Cytotoxicity against mock-infected human PBMC; assay type: cell-based
Procedure, shortened: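 Mock-infected PHA-stimulated PBMCs cultured with serial compound dilutions. Viability determined by trypan blue exclusion. CC50 = concentration reducing viability by 50%; mean ± SD of at least two separate experiments.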

[8] = Selectivity index, ratio of IC50 for human PBMC to IC50 for HIV 3B

Row | Compound | selectivity ratio [1] | selectivity ratio [2] | EC50 [3] | EC50 [4] | CC50 [5] | EC50 [6] | CC50 [7] | Ratio CC50/EC50 [8]
1 | Cn1cc(C(=O)O)c(=O)c2cc(O)c(N3CCN(c4nc5ccccc5s4)CC3)cc21 | < 1 | < 1 | > 0.02 µg/mL | > 0.02 µg/mL | 0.02 µg/mL (≈ 0.0458 µM) |  |  | 
2 | Cn1cc(C(=O)O)c(=O)c2cc(O)c(N3CCN(c4cccc(C(F)(F)F)c4)CC3)cc21 |  |  | ≥ 0.133 µg/mL | ≥ 1.13 µg/mL | 1.13 µg/mL (≈ 2.53 µM) | 0.4 µg/mL (≈ 0.894 µM) | 1.61 µg/mL (≈ 3.6 µM) | 4
3 | COc1cc2c(=O)c(C(=O)O)cn(C)c2cc1N1CCN(c2nc3ccccc3s2)CC1 | < 1 | < 1 | > 0.05 µg/mL | > 0.05 µg/mL | 0.05 µg/mL (≈ 0.111 µM) |  |  | 
4 | Cn1cc(C(=O)O)c(=O)c2cc(O)c(N3CCN(c4ccccn4)CC3)cc21 | > 68 | > 96 | 1.31 µg/mL (≈ 3.44 µM) | 1.85 µg/mL (≈ 4.86 µM) | > 125 µg/mL | 0.39 µg/mL (≈ 1.03 µM) | ≥ 17.2 µg/mL | >=44
5 | Cc1cn([C@H]2C[C@H](N=[N+]=[N-])[C@@H](CO)O2)c(=O)[nH]c1=O [ZIDOVUDINE] | 1340 | 2480 | 0.0008 µg/mL (≈ 0.00299 µM) | 0.0015 µg/mL (≈ 0.00561 µM) | 2.01 µg/mL (≈ 7.52 µM) |  |  | 
6 | Cn1cc(C(=O)O)c(=O)c2cc(N)c(N3CCN(c4ccccn4)CC3)cc21 | 15 | 10 | 0.097 µg/mL (≈ 0.256 µM) | 0.058 µg/mL (≈ 0.153 µM) |  |  |  | 
7 | Cc1ccnc2c1NC(=O)c1cccnc1N2C1CC1 [NEVIRAPINE] | > 176 |  | > 4 µg/mL | 0.023 µg/mL (≈ 0.0864 µM) | > 4 µg/mL |  |  | 
8 | Cn1cc(C(=O)O)c(=O)c2cc(C(F)(F)F)c(N3CCN(c4nc5ccccc5s4)CC3)cc21 | < 1 | < 1 | > 0.54 µg/mL | > 0.54 µg/mL | 0.54 µg/mL (≈ 1.11 µM) |  |  | 
9 | Cn1cc(C(=O)O)c(=O)c2cc(C(F)(F)F)c(N3CCN(c4ccccn4)CC3)cc21 | < 1 | < 1 | > 13.9 µg/mL | > 13.9 µg/mL | 13.9 µg/mL (≈ 32.2 µM) |  |  | 
10 | Cn1cc(C(=O)O)c(=O)c2cc(C(F)(F)F)c(N3CCN(c4cccc(C(F)(F)F)c4)CC3)cc21 | < 1 | < 1 | > 1.65 µg/mL | > 1.65 µg/mL | 1.65 µg/mL (≈ 3.3 µM) |  |  | 
11 | Cn1cc(C(=O)O)c(=O)c2cc(O)c(N3CCN(c4ccc5ccccc5n4)CC3)cc21 | 6 | 14 | 0.033 µg/mL (≈ 0.0767 µM) | 0.08 µg/mL (≈ 0.186 µM) | 0.47 µg/mL (≈ 1.09 µM) | 0.26 µg/mL (≈ 0.604 µM) | 1.91 µg/mL (≈ 4.44 µM) | 7
12 | Cn1cc(C(=O)O)c(=O)c2cc(O)c(N3CCN(c4cnccn4)CC3)cc21 | < 1 | < 1 | > 125 µg/mL | > 125 µg/mL | > 125 µg/mL |  |  | 
13 | COc1cc2c(=O)c(C(=O)O)cn(C)c2cc1N1CCN(c2ccccn2)CC1 | 5 | 6.5 | 0.4 µg/mL (≈ 1.01 µM) | 0.47 µg/mL (≈ 1.19 µM) | 2.55 µg/mL (≈ 6.47 µM) | 1.78 µg/mL (≈ 4.51 µM) | 8.46 µg/mL (≈ 21.4 µM) | 5
